High-throughput results: PubChem, several laboratories
CYP2C19 inh: inhibitors of human CYP2C19. inhibition, % at 5 µM. CYP2C19 Supersomes, luciferin-H EGE luminescence, 30 min. actives 21% (n = 96,000). AID 778;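 active = CYP2C19 inhibition above a set limit at 5 µM in the primary screen, cut at about 50% in these data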;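 also: plate controls were negative control wells for no effect and 2.5 mM tranylcypromine positive control for full effect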
Target sequence (P33261 whole entry, looked up): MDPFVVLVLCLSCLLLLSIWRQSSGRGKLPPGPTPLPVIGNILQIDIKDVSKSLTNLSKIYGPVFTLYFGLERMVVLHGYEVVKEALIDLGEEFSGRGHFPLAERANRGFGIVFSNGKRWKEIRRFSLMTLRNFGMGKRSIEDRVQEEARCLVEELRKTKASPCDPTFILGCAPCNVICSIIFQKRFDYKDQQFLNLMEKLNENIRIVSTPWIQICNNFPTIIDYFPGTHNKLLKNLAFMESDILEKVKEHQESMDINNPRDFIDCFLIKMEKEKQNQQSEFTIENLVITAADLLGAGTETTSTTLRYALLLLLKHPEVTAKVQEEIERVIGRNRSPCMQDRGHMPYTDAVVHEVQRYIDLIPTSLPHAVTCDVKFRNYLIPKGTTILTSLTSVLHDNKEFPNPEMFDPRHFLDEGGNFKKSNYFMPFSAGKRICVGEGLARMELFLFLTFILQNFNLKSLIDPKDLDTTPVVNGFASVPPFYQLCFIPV
CYP2C9 activ: CYP2C9 (human) activation; activation factor at 5 µM; recombinant CYP2C9, luciferin-H conversion, luminescence; active compounds read high; factor 1 = untreated enzyme, 0 = blocked; P11712; actives 1.4% (n = 96,000);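 active = activation factor of 2 or more for CYP2C9 at a 5 µM dose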;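 also: 0 = sulfaphenazole-blocked wells and 1 = vehicle-only wells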
Cav32 inh: inhibitors of human Cav3.2 T-type calcium channel; O95180; Cav3.2-expressing cells, Fluo-4 calcium fluorescence FDSS; active compounds read low; B-score at 10 µM; actives 4% (n = 100,000);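 active = single-dose well whose peak fluorescence ratio is a statistical outlier from its plate by either plate-standardised score or position-corrected B-score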
CYP2C9 inhib: inhibitors of human CYP2C9; P11712; actives 20% (n = 96,000); inhibition, % at 5 µM; CYP2C9 Supersomes, luciferin-H conversion, luminescence;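 active = blocking of liver enzyme CYP2C9 beyond about 50% at 5 µM, limit read from the data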
CYP2C19 act: cytochrome P450 2C19 (human) activation | P33261 | recombinant CYP2C19, luciferin-H EGE luminescence; active compounds read high; 0 = fully inhibited enzyme, 1 = untreated enzyme | activation factor at 5 µM | 96,000 tested, under 10 active | AID 1025;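 active = activation factor of at least 2 at 5 µM in the primary screen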;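 also: 0 = wells with 2.5 mM tranylcypromine and 1 = vehicle-only wells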
Rev-RRE block: disrupts HIV-1 Rev binding to RRE RNA; P05866; inhibition, % at 8 µM; AID 704; Rev peptide-RRE RNA binding, FRET; actives 0.79% (n = 97,000);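 active = inhibition above the screen-wide mean plus 3 SD, cut at about 35% in these data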;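 also: 0% = median DMSO wells and 100% = median Neomycin B control wells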
Target sequence (P05866 whole entry, looked up): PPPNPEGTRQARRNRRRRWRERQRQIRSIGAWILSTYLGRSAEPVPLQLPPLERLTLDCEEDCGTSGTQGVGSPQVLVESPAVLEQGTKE
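assay system = Cy5-tagged RRE RNA duplex with fluorescein-tagged Rev peptide | incubation = 5 + 15 min at 25 °C | also added = labelled Rev peptide | measure = % inhibition of FRET ratio versus controls | benchmarks = DMSO wells as 0% and neomycin B wells as 100% inhibition | measured by = FRET fluorescence readout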
* = called active by the depositor; . = no result given; [ ] = remark or other dose. Most compounds without a hit are left out; they make up all but 27% or so of the library.

SMILES	CYP2C19 inh	CYP2C9 activ	Cav32 inh	CYP2C9 inhib	CYP2C19 act	Rev-RRE block
CCSc1nnc(NC(=O)c2csc3c2CCCC3)s1	-2	1	-0.012	0	1	8
CCCCCCc1nnc(N)s1	25	0.7	0.036	28	0.7	3
CC(C)(C)n1nnnc1C(c1cccs1)N(Cc1ccccc1)Cc1ccco1 (stereo unspecified)	31	0.5	-2.5	53*	0.7	13
Cc1ccc(-c2nc3ncccn3c2NC2CCCC2)o1	3	1	0.23	1	1	8
O=C(CCN1C(=O)c2ccccc2C1=O)Nc1sc2c(c1C(=O)NCc1ccco1)CCCC2	76*	0.1	-3	92*	0.2	3
Cc1[nH]nc2c1C(c1ccc(Cl)cc1)C(C#N)=C(N)O2 (stereo unspecified)	53*	0.6	-0.19	43	0.5	3
O=C(CN1CCN(Cc2ccccc2Cl)C1=O)NC1CCCCCC1	60*	1.8	-0.58	-80	0.4	3
Cn1nc(C(F)(F)F)c(C(=O)Nc2ccc(F)cc2F)c1Sc1ccc(C(F)(F)F)cc1	69*	0.7	1.5	34	0.3	15
COc1ccc(N2C(=O)C(Cl)=C(N3CCN(Cc4ccccc4)CC3)C2=O)cc1	8	0.6	0.074	42	0.9	-5
O=C1C(C=Nc2ccccc2O)=C(O)c2ccccc21	5	0.8	-0.17	16	1	3
COc1ccccc1NC(=O)C(=O)NNC(=O)c1ccco1	-4	1.1	-0.14	-11	1	3
CC(=O)Nc1ccc(S(=O)(=O)N2CCC(NC(C)=O)(c3cccc(F)c3)CC2)cc1	93*	0.3	0.15	75*	0.1	3
O=C(N1CCN=C1SCc1cccnc1)C12CC3CC(CC(C3)C1)C2	83*	0.9	1.3	9	0.2	2
Cc1ccc(C)c(NC(=O)C2C3CCCC2C3c2ccccc2)c1 (stereo unspecified)	15	0.9	-0.52	12	0.9	-3
O=C(C1=C[C@@H](C2CCCCC2)C[C@@H](OCc2ccc(CO)cc2)O1)N1CCN(Cc2ccccc2)CC1	.	.	-2.8	.	.	.
COc1ccccc1-c1nc(C#N)c(N2CCN(C(c3ccccc3)c3ccccc3)CC2)o1	14	0.8	0.079	22	0.9	13
N#CCCN(Cc1cccnc1)C(=O)Nc1ccccc1	31	1	0.074	1	0.7	9
CSCC[C@H](NC(=O)OC(C)(C)C)c1nnc(SCC(=O)N(C)C)o1	3	1.1	-0.03	-8	1	5
CC(C)NCC(O)COc1ccc(CCOCC2CC2)cc1 (stereo unspecified)	.	.	-0.34	.	.	.
O=C1CCCc2c1cc(C(=O)NCc1ccco1)c(=O)n2-c1ccc(Cl)cc1	84*	1	0.65	-3	0.2	4
COc1ccc(NS(=O)(=O)c2ccc3oc4ccccc4c3c2)cn1	96*	0	-4.1	99*	0	10
O=C(c1ccc(Br)o1)N1CCN(c2ccc3nnc(-c4ccccc4)n3n2)CC1	79*	0.1	3.6*	88*	0.2	-4
CC(=O)c1nn(-c2cccc(Br)c2)cc1C(=O)c1ccc(Br)cc1	-17	2.4*	-0.4	-140	1.2	11
O=C(N/N=C/c1ccc(OCCCF)cc1)c1cc(OCC(F)(F)F)ccc1OCC(F)(F)F	37	0.7	-0.12	31	0.6	8
CCN1C(=O)/C(=C/C=C2/SCCN2C)SC1=S	8	0.9	-0.45	8	0.9	129*[fluorescence artefact?]
SMILES	CYP2C19 inh	CYP2C9 activ	Cav32 inh	CYP2C9 inhib	CYP2C19 act	Rev-RRE block
CN1CCN(/C=N/C2=C(C#N)C(c3ccccc3)C3=C(CC(C)(C)CC3=O)O2)CC1 (stereo unspecified)	12	1	1.8	1	0.9	-1
Cc1cccc(-n2ccnc2SCC(=O)Nc2nccs2)c1C	53*	0.5	-0.18	47	0.5	-3
CC(C)(C)c1ccccc1OCCCCCNCCO	7	1	-0.078	-2	0.9	.
CCCCNC(=O)c1onc(CSc2ccc(F)c(F)c2)c1C(=O)NCCCC	.	.	-1.4	.	.	.
Cc1nc(CNS(=O)(=O)c2ccc3ccccc3c2)cs1	45	2*	-1.1	-101	0.5	.
O=C(CSCC(=O)c1ccccc1)Nc1ccccc1Cl	68*	1	-0.3	1	0.3	3
COc1cccc(C2CC(c3cccs3)=NN2C(=S)Nc2ccccc2)c1OC (stereo unspecified)	24	0.6	-4.1	43	0.8	4
CCc1ccc(S(=O)(=O)NC(CC(=O)O)c2ccccc2)cc1 (stereo unspecified)	-7	0.8	0.43	18	1.1	2
COc1ccc(S(=O)(=O)N(C)CC(=O)NC2CCCCC2)cc1OC	29	1.6	0.68	-61	0.7	2
O=C(Nc1cccn(Cc2c(Cl)cccc2Cl)c1=O)c1ccc(Cl)cc1Cl	65*	0.4	-2	56*	0.3	7
N#CCCN1CCN(S(=O)(=O)c2ccc(S(=O)(=O)NC3CCCC3)cc2)CC1	-2	1.2	0.5	-23	1	0
COc1cccc(OCc2nnc(SCC(=O)OCc3ccccc3)o2)c1	76*	0.4	-0.029	62*	0.2	12
c1ccc(C2COC(c3cccs3)=N2)cc1 (stereo unspecified)	62*	0.9	-1.6	8	0.4	2
CCOC(=O)C(O)(CC(=O)c1ccc(OC)cc1)C(F)(F)F (stereo unspecified)	.	.	-0.23	.	.	8
CC(C)[C@H](NC(=O)NCc1ccco1)C(=O)O	4	1	1.7	3	1	3
Cc1noc(C)c1CSc1nnc(-c2c[nH]c3ccccc23)n1-c1ccc(Cl)cc1	-7	1	0.67	0	1.1	4
O=C(NCc1nc2ccccc2[nH]1)C1=C[C@@H](c2ccc3c(c2)OCO3)C[C@@H](OCc2ccc(CO)cc2)O1	.	.	-1.9	.	.	.
Cn1nnc2cc(C(=O)N3CCCCCC3)ccc21	.	.	0.41	.	.	1
CCN1C(=O)C(O)(C2COC(C)(C)CC2=O)c2cc(Br)ccc21 (stereo unspecified)	42	1.1	-0.21	-10	0.6	-3
COc1ccc(CCNC(=S)Nc2cc(C)cc(C)c2)cc1	62*	1.4	-1.4	-44	0.4	2
C/C(=N\NC(=O)C1CC1c1ccccc1)c1cccc([N+](=O)[O-])c1 (stereo unspecified)	12	0.6	-0.055	36	0.9	6
CCOC(=O)CSc1nnc(-c2nnc(SCC(=O)OCC)n2CC)n1CC	-16	1.1	0.4	-10	1.2	4
